Most compounds without a hit are left out; they make up all but 2.3% or so of the library.
TRPC6 activator – mouse TRPC6 channel activation; HEK293-TRPC6 membrane potential dye fluorescence; stronger effect = higher value; B-score at 10 µM; 310,000 tested, 0.13% active;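 active means B-score of the integrated fluorescence ratio above library mean plus 3 SD, and starting fluorescence ratio within library mean plus 5 SD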;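 further: higher score means more depolarization so channel activation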
TRPC6 inhibitor – blocks the mouse TRPC6 cation channel; Q61143; HEK293-TRPC6, membrane potential dye, ACh-evoked depolarization; stronger effect = lower value; B-score at 10 µM; 310,000 tested, 1.1% active;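 active means B-score under library mean minus 3 SD, initial fluorescence not abnormally high, positive integrated signal ratio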;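 further: B-score derived from integrated fluorescence ratio over the kinetic read; more negative B-score means stronger inhibition of depolarization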
TRPC4 potent – allosteric potentiators of mouse TRPC4 channel; 310,000 tested, 0.42% active; Q9QUQ5; AID 2227; B-score at 10 µM; HEK293 TRPC4beta/mu-opioid, DAMGO EC20, Fluo-4 Ca2+ flux; stronger effect = higher value;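 active means B-score of calcium response area above 5 SD of library B-scores, with initial fluorescence ratio within 5 SD of library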;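 further: B-score of integrated fluorescence ratio over time as area under calcium response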
Target sequence (Q9QUQ5 whole entry, looked up): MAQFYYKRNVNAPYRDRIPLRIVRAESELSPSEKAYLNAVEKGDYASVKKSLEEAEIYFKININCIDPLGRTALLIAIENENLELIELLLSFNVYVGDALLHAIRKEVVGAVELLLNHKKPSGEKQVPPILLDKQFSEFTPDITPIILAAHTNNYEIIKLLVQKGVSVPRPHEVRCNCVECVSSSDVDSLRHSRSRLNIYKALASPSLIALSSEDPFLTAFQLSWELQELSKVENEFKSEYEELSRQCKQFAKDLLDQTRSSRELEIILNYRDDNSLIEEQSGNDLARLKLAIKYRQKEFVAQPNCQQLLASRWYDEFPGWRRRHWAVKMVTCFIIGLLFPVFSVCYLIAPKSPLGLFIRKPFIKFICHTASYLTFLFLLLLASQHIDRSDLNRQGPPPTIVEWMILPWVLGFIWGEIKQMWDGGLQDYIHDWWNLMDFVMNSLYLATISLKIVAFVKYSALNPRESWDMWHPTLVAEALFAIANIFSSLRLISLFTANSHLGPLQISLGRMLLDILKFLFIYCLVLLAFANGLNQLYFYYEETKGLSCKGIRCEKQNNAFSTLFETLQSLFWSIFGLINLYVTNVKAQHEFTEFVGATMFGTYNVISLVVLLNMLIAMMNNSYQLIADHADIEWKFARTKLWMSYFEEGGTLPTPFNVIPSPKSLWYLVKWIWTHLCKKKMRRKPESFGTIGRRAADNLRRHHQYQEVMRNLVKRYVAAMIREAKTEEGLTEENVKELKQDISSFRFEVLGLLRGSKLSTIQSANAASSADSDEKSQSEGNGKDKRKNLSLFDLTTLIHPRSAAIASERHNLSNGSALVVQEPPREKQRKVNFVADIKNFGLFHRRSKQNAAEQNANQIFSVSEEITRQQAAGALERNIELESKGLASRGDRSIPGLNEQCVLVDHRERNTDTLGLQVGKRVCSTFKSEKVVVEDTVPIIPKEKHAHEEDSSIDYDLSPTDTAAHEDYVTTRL
TRPC4 block – blocks the mouse TRPC4 cation channel. B-score at 10 µM. HEK293 TRPC4beta/mu-opioid, DAMGO-evoked Fluo4 calcium flux; stronger effect = lower value. 300,000 tested, 0.39% active. Q9QUQ5;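 active means B-score over 3 SD under the library average, no early fluorescence shift, positive overall ratio signal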
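material = TRPC4beta/mu-opioid receptor HEK293 cell line | probe or stimulus = sequential submaximal and maximal DAMGO stimulation | compound dosing = one concentration per compound | measured by = Fluo4 Ca2+ flux fluorescence | evaluation = integrated fluorescence ratio relative to baseline, converted to per-well B score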
TRPC4 agonist – opens the mouse TRPC4 cation channel. HEK293 TRPC4beta/mu-opioid, Fluo4 calcium fluorescence; stronger effect = higher value. B-score at 10 µM. 310,000 tested, 0.49% active;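 active means B-score above 5 SD of library B-scores, and initial fluorescence ratio not above library mean plus 5 SD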;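 further: positive B-score marks a calcium rise read as TRPC4 activation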
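system = HEK293 cells stably co-expressing mouse TRPC4beta and mu-opioid receptor | schedule = Fluo4 dye loading 45 min at room temperature, 110 s recording | measure = B-scored integrated calcium fluorescence ratio | signal = Fluo4 calcium-sensitive dye fluorescence, kinetic, 1 Hz baseline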
HEK293 TRPC6 ctr – checks TRPC6 modulator effects in parental HEK293 cells; membrane potential signal change, % at 10 µM; shares compounds with TRPC6 inhibitor; 2,400 tested, 51% active; membrane potential dye fluorescence;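 active means membrane potential signal moves up or down beyond 5 SD from buffer-only wells, on both duplicate plates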
HEK293 MPD ctr 2 – second check of TRPC6 modulator effects in parental HEK293 cells; inhibition, % at 10 µM; 2,400 tested, 14% active; membrane potential dye fluorescence; after compound, maximal acetylcholine stimulation; AID 488926; shares compounds with TRPC6 inhibitor;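 active means membrane potential signal drops by more than 5 SD from the mean control signal, in both duplicate plates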;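 further: plate controls were acetylcholine ECmax control wells for no effect and buffer only wells for full effect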
TRPC4/MOR mod – selectivity of TRPC6 modulators against mouse TRPC4; 2,400 tested, 69% active; HEK293 TRPC4/mu-opioid, membrane potential fluorescence; percent change from control (negative = decrease, positive = increase), % at 10 µM; AID 488927; shares compounds with TRPC6 inhibitor;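 active means membrane potential signal moved up or down beyond 5 SD of buffer control wells, in both duplicate plates, actives on both sides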;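 further: plate controls were assay buffer wells for no effect and DAMGO maximal-effect wells for full effect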
TRPC4/MOR inh 2 – second check of whether TRPC6 modulators also affect mouse TRPC4; shares compounds with TRPC6 inhibitor; HEK293 TRPC4/mu-opioid, membrane potential dye fluorescence; stimulated with maximal-effect DAMGO; inhibition, % at 10 µM; 2,400 tested, 55% active;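 active means drop in membrane potential signal beyond 5 SD of the control wells in both duplicate plates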;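 further: TRPC4 counter screen for TRPC6 hits run under conditions tuned for TRPC6 not TRPC4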
TRPC6 inh conf – mouse TRPC6 inhibitor confirmation. shares compounds with TRPC6 inhibitor. HEK293-TRPC6, membrane potential dye, ACh-evoked depolarization. inhibition, % at 10 µM. 3,300 tested, 43% active. AID 488960;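 active means fluorescence ratio falls more than 5 SD below the full-stimulation control mean, in both duplicate runs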;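 further: integrated fluorescence ratio of peak minus minimum over baseline after agonist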
TRPC6 act confirm – confirmation of mouse TRPC6 activators; 2,800 tested, 11% active; AID 488961; activation, % at 10 µM; shares compounds with TRPC6 inhibitor; HEK293-TRPC6 membrane potential dye fluorescence, FDSS;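 active means ratio signal rise beyond 5 SD above unstimulated control wells' mean, seen in both duplicate runs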;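 further: plate controls were buffer EC0 wells for no effect and acetylcholine ECmax response for full effect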
* hit, by the source's call; i = inactive; · = no result given.

SMILES	TRPC6 activator	TRPC6 inhibitor	TRPC4 potent	TRPC4 block	TRPC4 agonist	HEK293 TRPC6 ctr	HEK293 MPD ctr 2	TRPC4/MOR mod	TRPC4/MOR inh 2	TRPC6 inh conf	TRPC6 act confirm
CC(=O)NN1C(=O)/C(=C\c2ccccc2)SC1=S	i	i	i	i	i	·	·	·	·	·	·
CCOC(=O)c1nnc(-c2ccccc2)nc1NCc1ccccc1	i	i	i	i	i	·	·	·	·	·	·
O=c1cc(-c2ccccc2)oc2ccc(O)cc12	i	i	i	i	i	·	·	·	·	·	·
O=C(CNC(=O)c1ccccc1F)N/N=C/c1cn[nH]c1-c1ccccc1	i	-5.8*	i	i	i	i	i	i	i	i	·
Cc1cccc(-n2ncc3c(N4CCC5(CC4)OCCO5)ncnc32)c1	i	i	i	i	i	·	·	·	·	·	·
CC(C)c1cc(C(C)C)c(S(=O)(=O)N2CCNCC2)c(C(C)C)c1	i	-5.8*	i	i	i	i	i	i	64%*	42%*	i
CCCN(Cc1nnc(-c2ccccc2Cl)o1)C(=O)c1cccc(S(=O)(=O)N2CCOCC2)c1	i	i	i	i	i	·	·	·	·	·	·
O=c1c2ccccc2oc2cc(NCCCN3CCOCC3)ccc12	i	i	i	i	i	·	·	·	·	·	·
COc1cc2nc(NCCCN3CCN(C)CC3)n3nc(-c4ccccc4)nc3c2cc1OC	i	-6.6*	i	i	i	-75%*	i	i	63%*	i	i
O=C(CN1CCCC1)N1CCCc2c1c(=O)oc1ccc(OCc3ccccc3)cc21	i	-6.5*	i	i	i	i	i	i	70%*	i	i
COc1ccccc1NC(=O)Nc1ccc2c(c1)CCC2	i	-5*	i	i	i	i	i	i	i	i	i
N#Cc1cnn(Cc2ccccc2)c1N	i	-6.2*	i	i	i	i	i	i	i	i	i
CCN(CC)CCNc1nc(SC)nc2sc3c(c12)CCN(C)C3	i	i	i	i	i	·	·	·	·	·	·
Cc1ccc(COc2ccc(CNCCCN3CCCCCC3=O)cc2)cc1	i	i	i	i	i	·	·	·	·	·	·
CSc1ncccc1C(=O)N1CCCC(Nc2ccc(C)c(C)c2)C1 (stereo unspecified)	i	i	i	i	i	·	·	·	·	·	·
CCCC(=O)N1CCCC(c2nc(-c3cccc(OC)c3)no2)C1 (stereo unspecified)	i	i	i	i	i	·	·	·	·	·	·
O=C1C(=O)N(Cc2ccco2)C(c2cccs2)/C1=C(\O)c1cccc([N+](=O)[O-])c1 (stereo unspecified)	i	i	i	i	i	·	·	·	·	·	·
CCC(C)NC(=O)CSc1nnc(-c2cc(OC)c(OC)c(OC)c2)c(-c2cc(OC)c(OC)c(OC)c2)n1 (stereo unspecified)	i	i	i	i	i	·	·	·	·	·	·
COc1ccc(-c2c[n+](CC(=O)OC3CC(C)CCC3C(C)C)c3n2CCC3)cc1 (stereo unspecified)	i	-6.1*	i	i	i	162%*	i	28%*	i	55%*	·
CC1CCCN(Cc2c(O)ccc3c(=O)c(-c4nc5ccccc5s4)c(N)oc23)C1 (stereo unspecified)	i	-5.8*	i	i	i	i	i	i	48%*	i	i
CN1C=C/C(=C\c2cc[n+](C)c3ccccc23)c2ccccc21	i	-5.8*	i	i	i	-265%*	i	-27%*	32%*	i	i
N=c1c2c3c(sc2ncn1Cc1ccccc1)CCCC3	i	-6.5*	i	i	i	i	i	-12%*	39%*	i	i
CN(C)CCCN(C(=O)c1ccc(Cl)s1)c1nc2cc3c(cc2s1)OCO3	i	-6.1*	i	i	100*	i	i	-22%*	84%*	48%*	i
CN1CCN(c2ccc([N+](=O)[O-])cc2C(=O)Nc2ccccc2)CC1	i	-5.3*	i	i	i	i	i	i	i	i	i
O=C(CCN1CCN(CCO)CC1)Nc1ccc(OCc2ccccc2)cc1	i	i	i	i	i	·	·	·	·	·	·
SMILES	TRPC6 activator	TRPC6 inhibitor	TRPC4 potent	TRPC4 block	TRPC4 agonist	HEK293 TRPC6 ctr	HEK293 MPD ctr 2	TRPC4/MOR mod	TRPC4/MOR inh 2	TRPC6 inh conf	TRPC6 act confirm
CCc1ccc(CNC(=O)CCn2ccc3cc(S(=O)(=O)N4CCCC4)ccc32)cc1	i	i	i	i	i	·	·	·	·	·	·
O=C(Nc1nnc(-c2ccccc2Cl)o1)c1ccc(S(=O)(=O)N2CCCCCC2)cc1	i	-6.3*	i	i	71*	i	i	-10%*	i	i	i
CCOC(=O)CSc1nc2ccsc2c(=O)n1C1CCN(C(=O)OCC)CC1	15*	-6.8*	i	i	i	133%*	i	34%*	i	i	60%*
COc1ccc(Cl)c2sc(N(CCN(C)C)C(=O)c3ccc4c(c3)OCCO4)nc12	i	-9.6*	46*	i	i	-122%*	90%*	-40%*	90%*	72%*	i
COc1ccc(NC(=O)CSCC(=O)N(C)CC(=O)Nc2ccc(Cl)c(C(F)(F)F)c2)cc1	i	i	i	i	i	·	·	·	·	·	·
N#Cc1cc2[nH]c3ccccc3c2[n+](-c2ccc([N+](=O)[O-])cc2)c1N	i	-9.9*	i	i	i	-322%*	94%*	-18%*	97%*	75%*	i
COCCCN(Cc1ccco1)C(=O)Cn1ncc2c([nH]c3ccccc32)c1=O	i	i	i	i	i	·	·	·	·	·	·
Brc1cccc(-c2cnc3n2CCCCC3)c1	i	-5.4*	i	i	i	136%*	i	24%*	48%*	54%*	·
CCOC(=O)c1c(NC(=O)CSc2ncccn2)sc2c1CCN(Cc1ccccc1)C2	i	-5.5*	i	i	i	i	i	-20%*	35%*	i	i

Bioassay records from PubChem.
